# Measurements: ChEMBL document CHEMBL3351896, “Small Molecule that Reverses Dexamethasone Resistance in T-cell Acute Lymphoblastic Leukemia (T-ALL)” (ACS Med Chem Lett, 2014)
# Calls of active or inactive are those of the source. The rule behind the calls is not given here.
# Legend:
# [1] = Growth inhibition of human CUTLL1 cells in absence of 1 uM dexamethasone after 48 hrs by alamar blue assay; type: functional, cell-based; settings: CUTLL1, 48 h
# Method in brief: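 CUTLL1 cells given compound alone or with dexamethasone 1 μM. Growth inhibition measured by alamar blue after 48 h.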
# [2] = system: CUTLL1; assay: Growth inhibition of human CUTLL1 cells at 50 uM in presence of staurosporine after 48 hrs by alamar blue assay; type: functional, cell-based
# [3] = target: Gamma-secretase (Homo sapiens) (UniProt Q96BI3+Q9NZ42+Q8WW43+P49768+Q92542+P49810); assay: Inhibition of gamma secretase in human CUTLL1 cells assessed as effect on NOTCH cleavage level at 25 uM in presence of 1 uM dexamethasone after 24 hrs by Western blotting; type: cell-based
# Method in brief: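 Western blot of intracellular NOTCH (ICN) in CUTLL1 cells after 24 h exposure to compound alone or with 1 μM dexamethasone. The γ-secretase inhibitor Compound E (100 nM) plus dexamethasone was the reference treatment.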
# [4] = system: CUTLL1; assay: Growth inhibition of human CUTLL1 cells at 12.5 to 50 uM in presence of 1 uM dexamethasone and 1 uM […] and glucocorticoid receptor antagonist RU486 after 48 hrs by alamar blue assay; type: functional, cell-based
# Method in brief: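 CUTLL1 cells treated for 48 h with compound, with or without dexamethasone 1 μM and RU486 1 μM. Growth inhibition read out by alamar blue.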
# [5] = system: CUTLL1; assay: Growth inhibition of human CUTLL1 cells with high GR expression levels at 50 uM after 48 hrs by alamar blue assay; type: functional, cell-based
# Method in brief: (§1)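 Human CUTLL1 T-ALL cells engineered to express high (overexpressed) or low (knockdown) glucocorticoid receptor levels. Exposed to compound alone or with 1 μM dexamethasone. Alamar blue growth inhibition read after 48 h.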
# [6] = system: CUTLL1; assay: Growth inhibition of human CUTLL1 cells with low GR expression levels at 50 uM after 48 hrs by alamar blue assay; type: functional, cell-based; method in brief: as §1
# [7] = system: CUTLL1; assay: Increase in GR expression in human CUTLL1 cells at 25 to 50 uM in presence of 1 uM dexamethasone after 24 hrs by Western blotting method; type: functional, cell-based
# Method in brief: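 CUTLL1 cells exposed to compound (25 or 50 μM) alone, with 1 μM dexamethasone, or with dexamethasone plus 1 μM RU486, for 6 or 24 h. GR measured as protein by Western blot and as transcript by RT-qPCR.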
# [8] = system: CUTLL1; assay: Effect on GGNBP2 gene expression in human CUTLL1 cells in presence of 1 uM dexamethasone at 30 uM after 24 hrs by microarray method; type: functional, cell-based
# Method in brief: (§2)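 CUTLL1 T-ALL cells exposed 24 h to vehicle (DMSO), dexamethasone alone (1 μM), test agent alone (30 μM), or dexamethasone (1 μM) plus test agent (30 μM), in triplicate. Expression profiled by microarray. Leading-edge genes from GSEA were compared between the dexamethasone-plus-agent and dexamethasone-alone groups, using glucocorticoid-regulated gene sets from ALL patients on glucocorticoid therapy.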
# [9] = system: CUTLL1; assay: Effect on BTG1 gene expression in human CUTLL1 cells in presence of 1 uM dexamethasone at 30 uM after 24 hrs by microarray method; type: functional, cell-based; method in brief: as §2
# [10] = system: CUTLL1; assay: Effect on TWISTNB gene expression in human CUTLL1 cells in presence of 1 uM dexamethasone at 30 uM after 24 hrs by microarray method; type: functional, cell-based
# Method in brief: (§3)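 Human CUTLL1 T-ALL cells exposed for 24 h to vehicle (DMSO), dexamethasone alone (1 μM), test compound alone (30 μM), or dexamethasone 1 μM plus compound 30 μM, each in triplicate. Expression profiled by microarray. Glucocorticoid-regulated gene sets from ALL patients on glucocorticoid therapy scored by GSEA. Leading-edge genes compared between the combination and dexamethasone alone.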
# [11] = system: CUTLL1; assay: Effect on RPS14 gene expression in human CUTLL1 cells in presence of 1 uM dexamethasone at 30 uM after 24 hrs by microarray method; type: functional, cell-based; method in brief: as §3
# [12] = system: CUTLL1; assay: Effect on BRCA1 gene expression in human CUTLL1 cells in presence of 1 uM dexamethasone at 30 uM after 24 hrs by microarray method; type: functional, cell-based; method in brief: as §2
# [13] = system: CUTLL1; assay: Effect on TIFA gene expression in human CUTLL1 cells in presence of 1 uM dexamethasone at 30 uM after 24 hrs by microarray method; type: functional, cell-based; method in brief: as §3
# [14] = system: CUTLL1; assay: Effect on PCNA gene expression in human CUTLL1 cells in presence of 1 uM dexamethasone at 30 uM after 24 hrs by microarray method; type: functional, cell-based; method in brief: as §3
# [15] = system: CUTLL1; assay: Effect on BYSL gene expression in human CUTLL1 cells in presence of 1 uM dexamethasone at 30 uM after 24 hrs by microarray method; type: functional, cell-based; method in brief: as §2
# [16] = system: CUTLL1; assay: Effect on NHP2 gene expression in human CUTLL1 cells in presence of 1 uM dexamethasone at 30 uM after 24 hrs by microarray method; type: functional, cell-based; method in brief: as §2
# [17] = system: CUTLL1; assay: Effect on ATAD2 gene expression in human CUTLL1 cells in presence of 1 uM dexamethasone at 30 uM after 24 hrs by microarray method; type: functional, cell-based; method in brief: as §2
# [18] = system: CUTLL1; assay: Effect on TSC22D3 gene expression in human CUTLL1 cells in absence of 1 uM dexamethasone at 30 uM after 24 hrs by microarray method; type: functional, cell-based; method in brief: as §3
# [19] = system: CUTLL1; assay: Effect on ZFP36L2 gene expression in human CUTLL1 cells in absence of 1 uM dexamethasone at 30 uM after 24 hrs by microarray method; type: functional, cell-based; method in brief: as §3
# [20] = system: CUTLL1; assay: Effect on LILRB3 gene expression in human CUTLL1 cells in absence of 1 uM dexamethasone at 30 uM after 24 hrs by microarray method; type: functional, cell-based; method in brief: as §2
# [21] = system: CUTLL1; assay: Effect on SMAP2 gene expression in human CUTLL1 cells in absence of 1 uM dexamethasone at 30 uM after 24 hrs by microarray method; type: functional, cell-based; method in brief: as §3
# [22] = system: CUTLL1; assay: Effect on DDIT4 gene expression in human CUTLL1 cells in absence of 1 uM dexamethasone at 30 uM after 24 hrs by microarray method; type: functional, cell-based; method in brief: as §2
# [23] = system: CUTLL1; assay: Effect on SPC25 gene expression in human CUTLL1 cells in absence of 1 uM dexamethasone at 30 uM after 24 hrs by microarray method; type: functional, cell-based; method in brief: as §3
# [24] = system: CUTLL1; assay: Effect on RPS14 gene expression in human CUTLL1 cells in absence of 1 uM dexamethasone at 30 uM after 24 hrs by microarray method; type: functional, cell-based; method in brief: as §3
# [25] = system: CUTLL1; assay: Effect on TIPIN gene expression in human CUTLL1 cells in absence of 1 uM dexamethasone at 30 uM after 24 hrs by microarray method; type: functional, cell-based; method in brief: as §3
# [26] = system: CUTLL1; assay: Effect on SKP2 gene expression in human CUTLL1 cells in absence of 1 uM dexamethasone at 30 uM after 24 hrs by microarray method; type: functional, cell-based; method in brief: as §3
# [27] = system: CUTLL1; assay: Effect on CDC25A gene expression in human CUTLL1 cells in absence of 1 uM dexamethasone at 30 uM after 24 hrs by microarray method; type: functional, cell-based; method in brief: as §2
# [28] = system: CUTLL1; assay: Effect on GINS2 gene expression in human CUTLL1 cells in absence of 1 uM dexamethasone at 30 uM after 24 hrs by microarray method; type: functional, cell-based; method in brief: as §2
# [29] = system: CUTLL1; assay: Effect on ATAD2 gene expression in human CUTLL1 cells in absence of 1 uM dexamethasone at 30 uM after 24 hrs by microarray method; type: functional, cell-based; method in brief: as §2
# [30] = system: CUTLL1; assay: Effect on MCM4 gene expression in human CUTLL1 cells in absence of 1 uM dexamethasone at 30 uM after 24 hrs by microarray method; type: functional, cell-based; method in brief: as §2
# [31] = system: CUTLL1; assay: Effect on TK1 gene expression in human CUTLL1 cells in absence of 1 uM dexamethasone at 30 uM after 24 hrs by microarray method; type: functional, cell-based; method in brief: as §3
compound,measurement,setting,value
Nc1ncc(-c2ccncc2)c(C2CC2)n1,EC50,[1],≥ 100 µM
same,growth inhibition (GI),[2],inactive
same,inhibition,[3],inactive
same,growth inhibition (GI),[4],inactive
same,growth inhibition (GI),[5],inactive
same,growth inhibition (GI),[6],inactive
same,Activity,[7],Active
same,Activity,[8],Active
same,Activity,[9],Active
same,Activity,[10],Active
same,Activity,[11],Active
same,Activity,[12],Active
same,Activity,[13],Active
same,Activity,[14],Active
same,Activity,[15],Active
same,Activity,[16],Active
same,Activity,[17],Active
same,Activity,[18],inactive
same,Activity,[19],inactive
same,Activity,[20],inactive
same,Activity,[21],inactive
same,Activity,[22],inactive
same,Activity,[23],inactive
same,Activity,[24],inactive
same,Activity,[25],inactive
same,Activity,[26],inactive
same,Activity,[27],inactive
same,Activity,[28],inactive
same,Activity,[29],inactive
same,Activity,[30],inactive
same,Activity,[31],inactive
